Results taken from ChEMBL document CHEMBL3085713, “Facile preparation of tetrahydro-5H-pyrido[1,2,3-de]-1,4-benzoxazines via reductive cyclization of 2-(8-quinolinyloxy)ethanones and their antioxidant activity” (Bioorg Med Chem Lett, 2013).

What was measured:
[1] = Antioxidant activity assessed as ABTS free radical scavenging activity after 3 mins by spectrophotometry; type: functional
Method in brief: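 ABTS (2 mM stock in PBS, pH 7.4) reacted with 70 mM K2S2O8, left in dark at room temperature 15-16 h, then diluted with PBS to absorbance 0.70 ± 0.03 at 734 nm. Sample in DMSO (0.1 mL, range of concentrations) mixed with 1.9 mL radical solution; absorbance read at ambient temperature after 3 min, PBS blank. Scavenging % vs sample-free control; triplicate means; IC50 = concentration scavenging 50%.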

[2] = tested on: Radical scavenging activity; assay: Antioxidant activity assessed as DPPH free radical scavenging activity after 30 mins by spectrophotometry; type: functional
Method in brief: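 Sample in DMSO (0.1 mL, range of concentrations) added to 1.9 mL of 0.004% (w/v) DPPH radical in ethanol; incubated at 37 °C, absorbance read at 517 nm after 30 min. Scavenging % = (A control − A test)/A control × 100, control lacking sample. Triplicate, means used; IC50 taken as concentration scavenging 50% of radicals.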

Structure (SMILES) | IC50 [1] [µM] | IC50 [2] [µM]
c1ccc(C2COc3cccc4c3N2CCC4)cc1 (stereo not given) | 38.3 | 78.8
Cc1ccc(C2COc3cccc4c3N2CCC4)cc1 (stereo not given) | 48.4 | 98.4
c1cc2c3c(c1)OCC(c1cccc4ccccc14)N3CCC2 (stereo not given) | 52.4 | 75.2
c1cc2c3c(c1)OCC(c1ccc4ccccc4c1)N3CCC2 (stereo not given) | 62.2 | 98.3
CC1Oc2cccc3c2N(CCC3)C1c1ccccc1 (stereo not given) | 62.4 | 95.4
c1cc2c3c(c1)OCC(c1ccc4c(c1)OCO4)N3CCC2 (stereo not given) | 42.5 | 78.3
COc1ccc(C2COc3cccc4c3N2CCC4)cc1OC (stereo not given) | 28.4 | 75.5
Cc1cc(C(C)(C)C)c(O)c(C(C)(C)C)c1 [BUTYLATED HYDROXYTOLUENE] | 32.1 | 63.1

These reach a lower IC50 [1]. Values come first.

IC50 [1] [µM] | IC50 [2] [µM] | Structure (SMILES)
26.7 | 64.5 | COc1ccc(C2COc3cccc4c3N2CCC4)cc1 (stereo not given)
20.2 | 56.3 | c1csc(C2COc3cccc4c3N2CCC4)c1 (stereo not given)
18.3 | 49.7 | O=C1O[C@H]([C@@H](O)CO)C(O)=C1O [ASCORBIC ACID]
17.8 | 52.3 | Nc1cccc(C2COc3cccc4c3N2CCC4)c1 (stereo not given)
15.3 | 45.4 | COc1ccccc1C1COc2cccc3c2N1CCC3 (stereo not given)
10 | 45 | Nc1ccc(C2COc3cccc4c3N2CCC4)cc1 (stereo not given)
9.3 | 44.6 | COc1cccc(C2COc3cccc4c3N2CCC4)c1 (stereo not given)
